From ChEMBL document CHEMBL2040715, “Discovery of a Potent HIV Integrase Inhibitor that Leads to a Prodrug with Significant anti-HIV Activity” (ACS Med Chem Lett, 2011) come the findings set out here.

Some results are limits rather than exact numbers.

Data set [1] concerns the target T1, Cytochrome P450 3A4 (Homo sapiens, UniProt P08684). Kind of data set: Inhibition of CYP3A4 in human liver microsomes using testosterone as substrate incubated for 3 mins prior to NAPDH-addition measured after 30 mins by RP-HPLC analysis. In kind it is ADME, Microsome. An outline of the steps:
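CYP3A4 inhibition used pooled human liver microsomes at 0.3 mg/mL protein with testosterone as substrate (50 mM stock; 100 μM listed). Incubation ran 30 min across varying inhibitor concentrations, and kinetic analysis gave the IC50.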

Data set [2] is described as follows: Metabolic stability in human liver microsomes assessed as compound remaining at 200 uM incubated for 3 mins prior to NADPH-addition measured after 3 hrs by RP-HPLC analysis. The data set is classed as ADME, Microsome. The settings on record: read-out: Stability. The method in brief:
(§1)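 Pooled human liver microsomes were preincubated with test compound, and the reaction was started with NADPH at 37 °C. Samples were taken at several times up to 3 h and quenched with cold acetonitrile. Precipitated protein was removed by centrifugation, then HPLC with UV detection measured parent remaining, from which the in vitro half-life was derived.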
In general terms: Microsomes from liver hold many membrane-bound enzymes, among them those of drug oxidation.

Data set [3] has as its target Cytochrome P450 2D6 (Homo sapiens, UniProt P10635). The experiment in a line: Activation of CYP2D6 in human liver microsomes incubated for 3 mins prior to NAPDH-addition measured after 60 mins by RP-HPLC analysis. The settings on record: 1 h.
The target in data set [4] is T2, Cytochrome P450 2C8 (Homo sapiens, UniProt P10632).
T2 sequence (P10632 whole entry): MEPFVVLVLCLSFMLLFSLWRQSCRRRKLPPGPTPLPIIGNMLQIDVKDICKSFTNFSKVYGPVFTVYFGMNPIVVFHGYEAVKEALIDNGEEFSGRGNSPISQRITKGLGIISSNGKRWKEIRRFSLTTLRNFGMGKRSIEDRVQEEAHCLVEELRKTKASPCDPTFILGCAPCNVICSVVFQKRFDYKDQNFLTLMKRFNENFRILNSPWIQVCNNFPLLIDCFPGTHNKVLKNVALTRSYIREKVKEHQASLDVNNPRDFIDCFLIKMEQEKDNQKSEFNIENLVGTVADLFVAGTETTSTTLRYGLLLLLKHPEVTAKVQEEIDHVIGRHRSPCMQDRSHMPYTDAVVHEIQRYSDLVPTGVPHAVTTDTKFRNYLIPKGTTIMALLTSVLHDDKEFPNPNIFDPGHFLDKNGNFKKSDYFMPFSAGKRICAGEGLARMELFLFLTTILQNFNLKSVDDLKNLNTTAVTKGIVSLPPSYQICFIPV
Kind of data set: Inhibition of CYP2C8 in human liver microsomes using amodiaquine as substrate incubated for 3 mins prior to NAPDH-addition measured after 30 mins by RP-HPLC analysis. The data set is classed as ADME, Microsome. An outline of the steps: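 CYP2C8 was assayed in pooled human liver microsomes at 0.4 mg/mL protein with amodiaquine as substrate (5 mM stock; 200 μM listed). Incubation was 30 min with varying inhibitor concentrations, and IC50 was obtained by kinetic analysis.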

Data set [5] concerns the target T2, Cytochrome P450 2C8. The experiment in a line: Activation of CYP2C8 in human liver microsomes incubated for 3 mins prior to NAPDH-addition measured after 30 mins by RP-HPLC analysis. The data set is classed as ADME, Microsome. The settings on record: 0.5 h.
Data set [6] addresses T1, Cytochrome P450 3A4. Kind of data set: Activation of CYP3A4 in human liver microsomes incubated for 3 mins prior to NAPDH-addition measured after 30 mins by RP-HPLC analysis. The note with it: 0.5 h. In kind it is ADME, Microsome.
In data set [7] the test system is Liver microsomes. The experiment in a line: Drug metabolism in human liver microsomes assessed as 3-acetyl-5-(2,4-difluorobenzyl)-1-(2-fluorobenzyl)pyridin-2(1H)-one production at 200 uM incubated for 3 mins prior to NADPH-addition by RP-HPLC analysis. The note with it: 0.05 h. In kind it is ADME, Microsome.
In data set [8] the test system is Liver microsomes. Kind of data set: Half life in human liver microsomes at 200 uM incubated for 3 mins prior to NADPH-addition by RP-HPLC analysis. In kind it is ADME, Microsome. The settings on record: 0.05 h. An outline of the steps: as §1
Data set [9] has as its system Human immunodeficiency virus 1. Kind of data set: Antiviral activity against HIV1 infected in MAGI cells by beta-galactosidase reporter gene assay. The data set is classed as functional, organism-based. The note with it: Human immunodeficiency virus 1, MAGI. An outline of the steps: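 HIV-1 infection of MAGI cells, with raltegravir as the MOI-sensitive positive control validating each run. EC50 and EC90 were determined.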
On the technique in general: A reporter such as luciferase makes a cellular process visible.

Data set [10] concerns the target T3, UDP-glucuronosyltransferase 1A9 (Homo sapiens, UniProt O60656).
T3 sequence (O60656 whole entry): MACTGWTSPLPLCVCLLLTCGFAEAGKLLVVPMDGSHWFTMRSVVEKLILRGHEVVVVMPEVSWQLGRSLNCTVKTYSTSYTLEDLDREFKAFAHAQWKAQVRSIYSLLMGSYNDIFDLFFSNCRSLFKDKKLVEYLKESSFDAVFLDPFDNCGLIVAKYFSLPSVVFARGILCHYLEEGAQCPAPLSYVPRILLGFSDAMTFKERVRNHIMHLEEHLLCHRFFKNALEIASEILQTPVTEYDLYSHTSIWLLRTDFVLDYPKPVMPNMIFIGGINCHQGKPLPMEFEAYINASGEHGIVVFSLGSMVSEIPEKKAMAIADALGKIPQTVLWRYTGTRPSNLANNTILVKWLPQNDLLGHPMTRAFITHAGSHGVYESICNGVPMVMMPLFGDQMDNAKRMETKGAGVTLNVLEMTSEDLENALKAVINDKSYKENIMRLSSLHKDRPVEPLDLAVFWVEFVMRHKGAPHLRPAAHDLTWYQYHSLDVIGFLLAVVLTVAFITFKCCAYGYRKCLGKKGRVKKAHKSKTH
Kind of data set: Activity at UGT1A9 in human liver microsomes at 50 uM incubated for 3 mins prior to NADPH-addition measured up to 120 mins by HPLC/UV analysis. In kind it is ADME, Microsome.

Data set [11] deals with T4, UDP-glucuronosyltransferase 1A6 (Homo sapiens, UniProt P19224).
T4 sequence (P19224 whole entry): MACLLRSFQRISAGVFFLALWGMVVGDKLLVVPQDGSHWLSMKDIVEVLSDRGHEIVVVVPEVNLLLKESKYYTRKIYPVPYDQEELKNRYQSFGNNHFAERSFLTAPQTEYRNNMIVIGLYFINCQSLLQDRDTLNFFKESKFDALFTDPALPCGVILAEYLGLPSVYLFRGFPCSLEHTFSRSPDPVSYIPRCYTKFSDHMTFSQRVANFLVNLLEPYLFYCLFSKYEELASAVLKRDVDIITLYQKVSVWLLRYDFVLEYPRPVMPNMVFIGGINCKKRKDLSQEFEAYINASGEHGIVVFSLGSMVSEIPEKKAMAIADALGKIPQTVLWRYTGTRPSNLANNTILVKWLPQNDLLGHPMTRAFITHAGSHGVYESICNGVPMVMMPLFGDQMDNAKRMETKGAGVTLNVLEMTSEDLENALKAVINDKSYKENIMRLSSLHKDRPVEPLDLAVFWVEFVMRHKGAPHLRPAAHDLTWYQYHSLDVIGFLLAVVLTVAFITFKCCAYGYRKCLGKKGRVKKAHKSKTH
The experiment in a line: Activity at UGT1A6 in human liver microsomes at 50 uM incubated for 3 mins prior to NADPH-addition measured up to 120 mins by HPLC/UV analysis. In kind it is ADME, Microsome.

T1 sequence (P08684 whole entry): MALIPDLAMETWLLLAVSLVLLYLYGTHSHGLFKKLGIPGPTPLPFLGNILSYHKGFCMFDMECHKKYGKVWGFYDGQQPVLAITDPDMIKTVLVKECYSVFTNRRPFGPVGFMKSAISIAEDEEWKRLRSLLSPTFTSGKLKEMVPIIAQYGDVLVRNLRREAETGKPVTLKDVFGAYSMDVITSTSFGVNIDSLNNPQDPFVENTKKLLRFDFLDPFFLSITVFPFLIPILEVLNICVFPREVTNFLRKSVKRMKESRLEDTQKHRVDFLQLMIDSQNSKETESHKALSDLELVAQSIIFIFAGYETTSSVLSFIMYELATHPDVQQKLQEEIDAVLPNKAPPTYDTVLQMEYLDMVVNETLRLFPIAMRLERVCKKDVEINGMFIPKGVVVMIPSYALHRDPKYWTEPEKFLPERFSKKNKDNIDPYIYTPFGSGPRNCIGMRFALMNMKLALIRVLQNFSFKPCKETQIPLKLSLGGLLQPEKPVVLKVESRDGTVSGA
Sequence of Cytochrome P450 2D6 (P10635 whole entry): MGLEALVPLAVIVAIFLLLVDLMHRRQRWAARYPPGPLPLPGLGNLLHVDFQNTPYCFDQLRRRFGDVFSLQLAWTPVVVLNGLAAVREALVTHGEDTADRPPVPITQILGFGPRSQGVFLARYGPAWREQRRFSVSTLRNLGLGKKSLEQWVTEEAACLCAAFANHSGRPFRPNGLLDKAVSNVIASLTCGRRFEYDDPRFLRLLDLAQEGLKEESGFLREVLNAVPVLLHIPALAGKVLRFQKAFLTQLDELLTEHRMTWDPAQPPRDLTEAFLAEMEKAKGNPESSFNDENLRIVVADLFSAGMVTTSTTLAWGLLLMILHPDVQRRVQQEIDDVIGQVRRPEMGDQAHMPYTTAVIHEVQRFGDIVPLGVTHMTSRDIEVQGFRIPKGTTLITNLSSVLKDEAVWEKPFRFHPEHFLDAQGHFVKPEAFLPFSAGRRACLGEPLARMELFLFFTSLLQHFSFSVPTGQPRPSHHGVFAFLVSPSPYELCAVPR

As for `O=C(O)/C(O)=C/C(=O)c1cc(Cc2ccc(F)cc2F)cn(Cc2ccccc2F)c1=O`, the IC50 in data set [1] is greater than 200 µM; in data set [4] it was greater than 65 µM. The remaining at 3 h, 200 µM in data set [2] came to 80%. In addition, the Activity entry in data set [3], in data set [5], in data set [6], in data set [10] and in data set [11] was “Not Active” each time. Further, the Drug metabolism entry in [7] is listed as “Active”. This compound also gave a t1/2 in data set [8] greater than 3 h. It took 0.5 µM to reach a half-maximal effect in [9] (EC50).

One may read the IC50 as the concentration that gives 50% inhibition. A high value points to weaker potency in that assay. Usually EC50 stands for the concentration that produces a half-maximal response. A low value points to higher potency in that assay.
